Bioassay records deposited in PubChem by The Scripps Research Institute Molecular Screening Center.
M4 ag: human M4 muscarinic receptor agonists, primary screen, CHO-K1 cells, Fluo-8 calcium fluorescence; 0.14% of 360,000 active; Muscarinic acetylcholine receptor M4 (Homo sapiens), P08173; AID 624127, 2012; CHO-K1 hM4/Gqi5; vehicle 0%, full acetylcholine response 100%; activation, % at 3 µM;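 active means activation above the run mean over all test wells plus 3 SD, cut at about 32% in these data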;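 further: peak over basal fluorescence ratio per well then scaled between controls; 0% = DMSO wells and 100% = acetylcholine at EC100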
Target sequence (P08173 whole entry, looked up): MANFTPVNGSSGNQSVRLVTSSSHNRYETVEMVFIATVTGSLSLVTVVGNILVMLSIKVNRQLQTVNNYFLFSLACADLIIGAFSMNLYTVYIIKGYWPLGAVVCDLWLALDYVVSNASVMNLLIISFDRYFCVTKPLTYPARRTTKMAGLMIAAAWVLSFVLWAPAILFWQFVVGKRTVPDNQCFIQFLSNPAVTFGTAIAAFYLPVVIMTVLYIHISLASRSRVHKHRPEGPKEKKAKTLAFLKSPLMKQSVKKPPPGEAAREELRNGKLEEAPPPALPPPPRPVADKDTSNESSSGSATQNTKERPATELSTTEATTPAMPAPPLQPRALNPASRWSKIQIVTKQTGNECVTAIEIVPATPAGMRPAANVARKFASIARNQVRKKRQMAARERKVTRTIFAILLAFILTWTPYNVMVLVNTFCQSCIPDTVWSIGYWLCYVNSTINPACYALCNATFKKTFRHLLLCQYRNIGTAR
M4 antag: human M4 muscarinic receptor antagonists, primary screen, CHO cells, Fluo-8 calcium fluorescence | Muscarinic acetylcholine receptor M4 (Homo sapiens), P08173 | inhibition, % at 3 µM | 0.73% of 360,000 active | CHO-hM4 cells, ACh EC80;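 active means inhibition above its plate's cutoff, the mean inhibition of sample wells plus 3 SD, cut at about 27% in these data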;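 further: 0% = acetylcholine EC80 with DMSO and 100% = DMSO without agonist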
M4 PAM: human M4 muscarinic receptor positive allosteric modulators, primary screen, CHO-K1 cells, Fluo-8 calcium fluorescence; activation, % at 3 µM; 0.4% of 360,000 active; Muscarinic acetylcholine receptor M4 (Homo sapiens), P08173; CHO-K1 hM4/Gqi5, ACh EC20; 0% = ACh EC20, 100% = maximal ACh;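 active means activation above its plate's cutoff, the mean activation of sample wells plus 3 SD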
TAAR1 agonist: human TAAR1 agonists, primary screen, Fluo-8 calcium fluorescence, CHO RD-HGA16 cells; vehicle wells 0%, saturating PEA agonist 100%; activation, % at 3 µM; 0.99% of 360,000 active;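 active means activation above the mean activation of all test compounds in the run plus 3 SD, cut at about 38% in these data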
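Test system: RD-HGA16 (CHO) cells co-expressing Gα16 and hTAAR1 | Doses: Single dose, 3 µM | Schedule: 17-24 h seeding, 75 min 37 °C dye, 30 min RT | Evaluation: % activation from peak over basal fluorescence ratio, DMSO-to-PEA scaled | Technique: Kinetic Fluo-8 calcium fluorescence | Benchmarks: Low control DMSO, high control PEA (EC100)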
TAAR1 antagonist: human TAAR1 antagonists, primary screen, Fluo-8 calcium fluorescence, CHO RD-HGA16 cells; antagonist; inhibition, % at 3 µM; 1.5% of 360,000 active; AID 624466, 2012;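 active means inhibition above a per-plate cutoff, the mean inhibition of test compounds on that plate plus 3 SD, cut at about 49% in these data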;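 further: 0% = DMSO plus EC80 beta-PEA response and 100% = DMSO alone without agonist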
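Test system – hTAAR1-expressing CHO RD-HGA16 cells, Gα16-coupled · Reagent – β-PEA at EC80 concentration, post-compound challenge · Compound dosing – 3 µM, single point · Timing – 140 s kinetic read after compound, 140 s after agonist · Detection – Fluo-8 intracellular calcium dye fluorescence, real-time kinetic reads · Control set – DMSO and EC80 PEA controls · Repeats – n of 1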
TAAR1 nonsel count: nonselective antagonists in TAAR1 counter-screen cells, counter-screen for hTAAR1 antagonist project, cell-based, fluorescence, calcium. inhibition, % at 3 µM. shares compounds with TAAR1 antagonist. AID 651780, 2012. counterscreen cell line, antagonist mode. 77% of 2,400 active; in the data active means inhibition above about 22%;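 further: CHO-Ga16 host cells stimulated with ATP at an EC80 level; 0% = agonist EC80 plus vehicle and 100% = vehicle without agonist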
TAAR1 ant conf: human TAAR1 antagonists, retest of hits, confirmation, cell-based, fluorescence; shares compounds with TAAR1 antagonist; TAAR1-expressing cells, fluorescence antagonist read-out; inhibition, % at 3 µM; 40% of 2,400 active; in the data active means inhibition above about 49%;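 further: CHO-Ga16 host cells challenged with agonist PEA near its EC80; 0% = agonist at EC80 plus vehicle and 100% = vehicle with no agonist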
Ga16 nonsel ag: calcium activation in Ga16-expressing cells, counter-screen for TAAR1 antagonist project, cell-based, fluorescence; agonist counterscreen; activation, % at 3 µM; 18% of 2,400 active; shares compounds with TAAR1 antagonist; in the data active means activation above about 12%;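 further: 0% = vehicle wells and 100% = saturating stimulus response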
TAAR1 ag count: TAAR1 activation by candidate antagonists – cell-based, fluorescence, counter-screen for TAAR1 antagonist project. activation, % at 3 µM. AID 651955, 2012. 2% of 2,400 active. hTAAR1 cell line, agonist mode. shares compounds with TAAR1 antagonist; in the data active means activation above about 37%;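 further: CHO cells stably expressing TAAR1 with calcium dye readout; 0% = DMSO vehicle and 100% = full agonist response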
Starred values were filed as active, the others as inactive; · = not tested or not shown. In the library only some 3% were active in any assay of this set; here they are far more common.

SMILES | M4 ag | M4 antag | M4 PAM | TAAR1 agonist | TAAR1 antagonist | TAAR1 nonsel count | TAAR1 ant conf | Ga16 nonsel ag | TAAR1 ag count
COc1ccc(C(=O)NCC2CCN(C(=O)C(=O)c3cccs3)CC2)cc1 | · | · | · | 1 | -1 | · | · | · | ·
Cc1c(-c2ccccc2)oc2c(C(=O)OCC(=O)Nc3cccc(F)c3)cccc2c1=O | 9 | -12 | -10 | 12 | 63* | 33* | 64* | 8 | 3
CN1CCN(C2CN(Cc3cn(Cc4ccccc4)nn3)S(=O)(=O)C2)CC1 (stereo unspecified) | -1 | -3 | 8 | 1 | -25 | · | · | · | ·
C#CCOCCOCCOCCNc1nc(N2CCOCC2)nc(N2CCN(C(=O)[C@H](C)n3cc(CCC(=O)O)nn3)CC2)n1 | -1 | -1 | -5 | 12 | 107* | 6 | 2 | 4 | 6
COc1ccc(S(=O)(=O)n2c(N)nc3ccccc32)cc1 | 7 | 73* | -14 | 2 | 28 | · | · | · | ·
O=C(NCC1CCCO1)c1ccc(Br)c(S(=O)(=O)N2CCOCC2)c1 (stereo unspecified) | 2 | -14 | 9 | 4 | -1 | · | · | · | ·
CC(=O)c1ccc(OCC(=O)Nc2ccc3c(c2)CCC3)cc1 | 2 | 4 | 10 | 0 | 84* | 1 | -1 | 9 | 13
CC(C)(C)OC(=O)NCc1ccc(CNC(=O)c2[nH]cnc2C(=O)NCC(=O)OCc2ccccc2)cc1 | 30 | 38* | -14 | 24 | 92* | 49* | 66* | 12* | 12
CCOC(=O)c1c(C)[nH]c(C(=O)COC(=O)c2[nH]c(C)c(C(C)=O)c2C)c1C | 4 | 7 | 0 | 29 | 77* | 63* | 66* | 15* | 14
O=C(COC(=O)c1ccc(Cl)nc1)Nc1ccc(Cl)cc1 | 1 | 2 | -4 | 8 | -3 | · | · | · | ·
O=C(NCc1ccc(Cl)c(Cl)c1)c1cc(C2CCCCN2C(=O)c2cccs2)on1 (stereo unspecified) | 3 | -13 | -1 | 0 | -10 | · | · | · | ·
Cc1ccc(S(=O)(=O)NC2CCCc3ccccc32)cc1C (stereo unspecified) | 0 | -10 | -7 | 12 | 50* | 11 | 39 | 5 | 10
COCC(=O)N(C)C[C@@H]1Oc2ncc(Br)cc2C(=O)N([C@@H](C)CO)C[C@H]1C | 0 | -15 | 11 | 4 | -12 | · | · | · | ·
COc1ccc(CCN2C(=O)c3cccc4c(C(=O)N5CCCCC5)ccc(c34)C2=O)cc1OC | 13 | -3 | -9 | 21 | 61* | 36* | 61* | 12* | 13
Nc1cc(-c2ccccc2)nn1S(=O)(=O)c1ccc(F)cc1 | 7 | -2 | -4 | -3 | 1 | · | · | · | ·
COc1ccc(NC(=O)c2cc(C3CCCCN3S(=O)(=O)c3cccs3)on2)c(C)c1 (stereo unspecified) | 5 | 8 | -4 | -1 | -18 | · | · | · | ·
COc1ccc(S(=O)(=O)n2nc(OC(C)=O)cc2N)cc1 | 0 | -16 | 7 | 10 | 12 | · | · | · | ·
COc1ccc(C2=NS(=O)(=O)N(C)C(C(=O)NCc3ccccc3)=C2)cc1OC | 7 | -9 | 0 | 3 | 8 | · | · | · | ·
